pEC50: −log10 of the molar value. Values after ≈ are worked out from the molar mass of the structure shown. Active and inactive are the calls of the source. The rule behind the calls is not given here.
Assays:
Candida = experiment: Antimicrobial activity against Candida
Coxsackievirus B2 = experiment: Antiviral activity against CVB2 infected in Vero76 cells assessed as reduction in virus plaque formation after 4 days by MTT assay; type: functional, organism-based; details: Enterovirus B, Vero 76, 96 h
[1] = Cytotoxicity against mock-infected BHK cells assessed as reduction in cell viability after 96 hrs by MTT assay; type: cell-based, Mesocricetus auratus; details: hamster
Outline: (§1)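 Cytotoxicity run in parallel with the antiviral assays. MDBK seeded at 6 × 10^5 and BHK at 1 × 10^6 cells/mL in maintenance medium with or without serial compound dilutions. Incubated 48–96 h at 37 °C, 5% CO2, then viability read by MTT. CC50 is the concentration reducing mock-infected cell viability by 50%.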

[2] = tested on: Respiratory syncytial virus; experiment: Antiviral activity against RSV infected in Vero76 cells assessed as reduction in virus plaque formation after 4 days by MTT assay; type: functional, organism-based; details: human respiratory syncytial virus, Vero 76, 96 h
[3] = tested on: Human immunodeficiency virus 1; experiment: Antiviral activity against HIV1 infected in MT4 cells assessed as virus-induced cytopathogenicity after 4 days; type: functional, organism-based
[4] = Cytotoxicity against mock-infected MDBK cells assessed as reduction in cell viability after 96 hrs by MTT assay; type: cell-based, Bos taurus; details: cattle; outline: as §1
Poliovirus 1 = experiment: Antiviral activity against Sb1 virus infected in Vero76 cells assessed as reduction in virus plaque formation after 4 days by MTT assay; type: functional, organism-based; details: Enterovirus C, Sabin, Vero 76, 96 h
Vaccinia virus = experiment: Antiviral activity against VV infected in Vero76 cells assessed as reduction in virus plaque formation after 4 days by MTT assay; type: functional, organism-based; details: Orthopoxvirus vaccinia; Vero 76
[5] = Cytotoxicity against mock-infected human MT4 cells assessed as reduction in cell viability after 96 hrs by MTT assay; type: cell-based
Outline: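 Exponentially growing MT-4 cells seeded at 1 × 10^5 cells/mL in RPMI-1640 with 10% FCS, penicillin and streptomycin, with or without serial compound dilutions. Incubated at 37 °C, 5% CO2; viability read by MTT after 96 h. CC50 is the concentration reducing mock-infected cell viability by 50%.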

[6] = tested on: Mammalian orthoreovirus 1; experiment: Antiviral activity against Reo virus 1 infected in BHK21 cells assessed as protection against virus-induced cytopathogenicity after 4 days by MTT assay; type: functional, organism-based; details: Mammalian orthoreovirus 1, BHK-21, 96 h
Yellow fever virus = experiment: Antiviral activity against YFV infected in BHK21 cells assessed as protection against virus-induced cytopathogenicity after 4 days by MTT assay; type: functional, organism-based; details: BHK-21, 96 h
Outline: (§2)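 MDBK (BVDV) or BHK-21 (YFV) cells were seeded at 3 × 10^4 or 5 × 10^4 cells/well respectively and grown overnight to confluent monolayers at 37 °C in 5% CO2. Monolayers were infected at m.o.i. 0.01 in serum-free medium. After 1 h, MEM Earle's with 1% FCS was added, with or without serial compound dilutions. After 3–4 days at 37 °C, viability was read by MTT. EC50 was taken as 50% protection from virus-induced cytopathogenicity.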

[7] = Cytotoxicity against mock-infected african green monkey Vero76 cells assessed as reduction in cell viability after 96 hrs by MTT assay; type: cell-based, Vero; details: chlorocebus sabaeus
[8] = tested on: Vesicular stomatitis virus; experiment: Antiviral activity against VSV infected in Vero76 cells assessed as reduction in virus plaque formation after 4 days by MTT assay; type: functional, organism-based; details: Vero 76
[9] = tested on: Bovine viral diarrhea virus 1; experiment: Antiviral activity against BVDV infected in MDBK cells assessed as protection against virus-induced cytopathogenicity after 4 days by MTT assay; type: functional, organism-based; details: Bovine viral diarrhea virus isolates and strains, 96 h; outline: as §2
Pseudomonas aeruginosa = experiment: Antimicrobial activity against Pseudomonas aeruginosa; type: functional

SMILES | MIC (Candida) [µg/mL] | pEC50 (Coxsackievirus B2) | CC50 at 96 h [1] [µM] | pEC50 [2] | Activity [3] | CC50 at 96 h [4] [µM] | pEC50 (Poliovirus 1) | Activity (Vaccinia virus) | CC50 at 96 h [5] [µM] | pEC50 [6] | pEC50 (Yellow fever virus) | CC50 at 96 h [7] [µM] | Activity [8] | pEC50 [9] | MIC (Pseudomonas aeruginosa) [µg/mL]
Clc1ccc(COC(Cn2ccnc2)c2ccc(Cl)cc2Cl)c(Cl)c1.O=[N+]([O-])O (stereo unspecified) [MICONAZOLE NITRATE] | 0.25 |  |  |  |  |  |  |  |  |  |  |  |  |  | 
CN1C=C(/N=N/c2ccc(Br)cc2)CCC1 |  | < 4.00 | > 100 | 4.74 | inactive | > 100 | < 4.00 | inactive | 83 | 4.12 | 4.00 | 100 | inactive | 4.22 | 
CCn1cc(C(=O)O)c(=O)c2cc(F)c(N3CCNCC3)cc21 [NORFLOXACIN] |  |  |  |  |  |  |  |  |  |  |  |  |  |  | 4 (≈ 12.5 µM)
CN1C=C(/N=N/c2ccc(Cl)cc2)CCC1 |  | 5.30 | > 100 | 4.70 | inactive | 58 | 5.10 | inactive | > 100 | 4.49 | < 4.00 | 90 | inactive | < 4.24 | 
Fc1ccc(/N=N\C2=C3CCCCN3CCC2)cc1 |  | 4.57 | > 100 | < 4.00 | inactive | 56 | < 4.00 | inactive | 94 | 4.47 | 4.00 | > 100 | inactive | < 4.25 | 
